Laboratory results reported in ChEMBL document CHEMBL3576777, “Hypocoprins A-C: new sesquiterpenoids from the coprophilous fungus Hypocopra rostrata” (J Nat Prod, 2015).
The source made the active and inactive calls. No cut-off for these calls is given here.

Tests used:
U2OS = test: Cytotoxicity against human U2OS cells assessed as cell viability after 48 hrs by CellTiter-Blue assay; assay type: functional, cell-based
Procedure, shortened: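 Human osteosarcoma U2OS cells were seeded at 250 cells per well in 384-well format and incubated overnight. Each well received 50 nL of a 10 mM DMSO stock, in duplicate, then 48 h at 37 °C. CellTiter-Blue reagent was added, followed by a further 22 h at 37 °C. […] was read at 530/580 nm.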

Staphylococcus aureus [1] = test: Antibacterial activity against Staphylococcus aureus ATCC 29213 by agar disk diffusion method; assay type: functional
Procedure, shortened: (§1)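 Agar disk diffusion following standard protocols; test material applied at 200 μg/disk; gentamicin at 20 μg/disk served as the standard. Organisms: S. aureus ATCC 29213, B. subtilis ATCC 6051, E. coli ATCC 25922 and C. albicans ATCC 14053. Read-out was the diameter of the inhibitory zone in mm.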

Staphylococcus aureus [2] = test: Antibacterial activity against Staphylococcus aureus ATCC 29213 at 200 ug/disk by agar disk diffusion method; assay type: functional; conditions: read-out: DIZ; procedure, shortened: as §1
Candida albicans [3] = test: Antifungal activity against Candida albicans ATCC 14053 at 200 ug/disk by agar disk diffusion method; assay type: functional, organism-based; procedure, shortened: as §1
Bacillus subtilis [4] = test: Antibacterial activity against Bacillus subtilis ATCC 6051 at 200 ug/disk by agar disk diffusion method; assay type: functional; conditions: read-out: DIZ; procedure, shortened: as §1
Escherichia coli [5] = test: Antibacterial activity against Escherichia coli ATCC 25922 at 200 ug/disk by agar disk diffusion method; assay type: functional, organism-based; procedure, shortened: as §1
Bacillus subtilis [6] = test: Antibacterial activity against Bacillus subtilis ATCC 6051 by agar disk diffusion method; assay type: functional, organism-based; procedure, shortened: as §1
Candida albicans [7] = test: Antifungal activity against Candida albicans ATCC 14053 by agar disk diffusion method; assay type: functional, organism-based; procedure, shortened: as §1
Escherichia coli [8] = test: Antibacterial activity against Escherichia coli ATCC 25922 by agar disk diffusion method; assay type: functional, organism-based; procedure, shortened: as §1

| SMILES | IC50 (U2OS) [µM] | diameter of the inhibition zone (DIZ) (Staphylococcus aureus [1]) [mm] | zone of inhibition at 200 µg/disc (Staphylococcus aureus [2]) [mm] | Activity (Candida albicans [3]) | zone of inhibition at 200 µg/disc (Bacillus subtilis [4]) [mm] | Activity (Escherichia coli [5]) | Activity (Bacillus subtilis [6]) | Activity (Candida albicans [7]) | Activity (Staphylococcus aureus [1]) | Activity (Escherichia coli [8]) |
| --- | --- | --- | --- | --- | --- | --- | --- | --- | --- | --- |
| C/C1=C\C[C@@H](O)[C@](C)(O)[C@H]2C[C@@H]2C(C)(C)C[C@H]1O | > 10 | 9 |  |  |  |  |  |  |  |  |
| C/C1=C\CC[C@](C)(O)[C@H]2C[C@@H]2C(C)(C)C[C@H]1O | > 10 |  | 13 | inactive | 13 | inactive |  |  |  |  |
| C=C1CC/C=C(\C)[C@H](O)CC(C)(C)[C@H]2C[C@H]12 | > 10 |  |  |  |  |  | inactive | inactive | inactive | inactive |
